Reference: ChEMBL document CHEMBL3627671, “Novel derivatives of nitro-substituted salicylic acids: Synthesis, antimicrobial activity and cytotoxicity” (Bioorg Med Chem, 2015)
≈ marks a conversion by molar mass, not a printed value.

What was measured:
Type in all cases: functional
[1] = system: Mycobacterium tuberculosis; assay: Antimycobacterial activity against Mycobacterium tuberculosis H37Rv 331/88 after 14 days; conditions: H37Rv 331/88, 336 h
[2] = system: Mycobacterium tuberculosis; assay: Antimycobacterial activity against Mycobacterium tuberculosis H37Rv 331/88 after 21 days; conditions: H37Rv 331/88, 504 h
Mycobacterium avium [3] = assay: Antimycobacterial activity against Mycobacterium avium 330/80 after 14 days; conditions: 330/80, 336 h
Mycobacterium avium [4] = assay: Antimycobacterial activity against Mycobacterium avium 330/80 after 21 days; conditions: 330/80, 504 h
Mycobacterium kansasii [5] = assay: Antimycobacterial activity against Mycobacterium kansasii 235/80 after 7 days; conditions: 235/80, 168 h
Method in brief: (§1)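 Šula's semisynthetic medium micromethod at 37 °C, read after 7, 14 and 21 days. The 1.0 McFarland suspension was diluted 10^-4. MIC determined. 6509/96 is a clinical isolate.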

Mycobacterium kansasii [6] = assay: Antimycobacterial activity against Mycobacterium kansasii 235/80 after 14 days; conditions: 235/80, 336 h; method in brief: as §1
Mycobacterium kansasii [7] = assay: Antimycobacterial activity against Mycobacterium kansasii 235/80 after 21 days; conditions: 235/80, 504 h; method in brief: as §1
Mycobacterium kansasii [8] = assay: Antimycobacterial activity against Mycobacterium kansasii 6509/96 after 7 days; conditions: 6509/96, 168 h; method in brief: as §1
Mycobacterium kansasii [9] = assay: Antimycobacterial activity against Mycobacterium kansasii 6509/96 after 14 days; conditions: 6509/96, 336 h; method in brief: as §1
Mycobacterium kansasii [10] = assay: Antimycobacterial activity against Mycobacterium kansasii 6509/96 after 21 days; conditions: 6509/96, 504 h; method in brief: as §1
Staphylococcus aureus [11] = assay: Antibacterial activity against Staphylococcus aureus CCM 4516/08 after 24 hrs by microdilution broth method; conditions: CCM 4516/08, 24 h
Staphylococcus aureus [12] = assay: Antibacterial activity against Staphylococcus aureus CCM 4516/08 after 48 hrs by microdilution broth method; conditions: CCM 4516/08, 48 h
Staphylococcus aureus [13] = assay: Antibacterial activity against methicillin-resistant Staphylococcus aureus H 5996/08 after 24 hrs by microdilution broth method; conditions: H 5996/08, 24 h
Staphylococcus aureus [14] = assay: Antibacterial activity against methicillin-resistant Staphylococcus aureus H 5996/08 after 48 hrs by microdilution broth method; conditions: H 5996/08, 48 h
[15] = system: Staphylococcus epidermidis; assay: Antibacterial activity against Staphylococcus epidermidis H 6966/08 after 24 hrs by microdilution broth method; conditions: H 6966/08, 24 h
Method in brief: (§2)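 Mueller-Hinton broth microdilution (modified M07-A07), pH 7.4 (±0.2). Compounds dissolved in DMSO, tested at final 500 to 0.49 µmol/L. Inoculum in sterile water matched to 0.5 McFarland. Incubated in the dark, humid atmosphere, 35 °C, read at 24 and 48 h visually and at 540 nm. MIC taken as ≥95% growth reduction (IC95) versus control.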

[16] = system: Staphylococcus epidermidis; assay: Antibacterial activity against Staphylococcus epidermidis H 6966/08 after 48 hrs by microdilution broth method; conditions: H 6966/08, 48 h; method in brief: as §2
Enterococcus sp. [17] = assay: Antibacterial activity against Enterococcus sp. J 14365/08 after 24 hrs by microdilution broth method; conditions: J 14365/08, 24 h; method in brief: as §2
Enterococcus sp. [18] = assay: Antibacterial activity against Enterococcus sp. J 14365/08 after 48 hrs by microdilution broth method; conditions: J 14365/08, 48 h; method in brief: as §2
Escherichia coli [19] = assay: Antibacterial activity against Escherichia coli CCM4517 after 24 hrs by microdilution broth method; conditions: CCM4517, 24 h; method in brief: as §2
Escherichia coli [20] = assay: Antibacterial activity against Escherichia coli CCM4517 after 48 hrs by microdilution broth method; conditions: CCM4517, 48 h; method in brief: as §2
Klebsiella pneumoniae [21] = assay: Antibacterial activity against Klebsiella pneumoniae D 11750/08 after 24 hrs by microdilution broth method; conditions: D 11750/08, 24 h; method in brief: as §2
Klebsiella pneumoniae [22] = assay: Antibacterial activity against Klebsiella pneumoniae D 11750/08 after 48 hrs by microdilution broth method; conditions: D 11750/08, 48 h; method in brief: as §2
Klebsiella pneumoniae [23] = assay: Antibacterial activity against ESBL-positive Klebsiella pneumoniae J 14368/08 after 24 hrs by microdilution broth method; conditions: J 14368/08, 24 h; method in brief: as §2
Klebsiella pneumoniae [24] = assay: Antibacterial activity against ESBL-positive Klebsiella pneumoniae J 14368/08 after 48 hrs by microdilution broth method; conditions: J 14368/08, 48 h; method in brief: as §2
Pseudomonas aeruginosa [25] = assay: Antibacterial activity against Pseudomonas aeruginosa CCM 1961 after 24 hrs by microdilution broth method; conditions: CCM 1961, 24 h; method in brief: as §2
Pseudomonas aeruginosa [26] = assay: Antibacterial activity against Pseudomonas aeruginosa CCM 1961 after 48 hrs by microdilution broth method; conditions: CCM 1961, 48 h; method in brief: as §2
Candida albicans [27] = assay: Antifungal activity against Candida albicans ATCC 44859 after 24 hrs by microdilution broth method; conditions: ATCC 44859, 24 h
Method in brief: (§3)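 CLSI M27-A3 broth microdilution in RPMI 1640 with glutamine, buffered to pH 7.0 with MOPS; DMSO diluent. Yeast inoculum 5 × 10^3 ± 0.2 CFU/mL. Moulds grown on Sabouraud agar 3–10 days before spore harvest, final inoculum 0.5-5 × 10^4 CFU/mL, checked in a Bürker chamber. Incubated dark, humid, 35 °C, read at 24 and 48 h visually and at 540 nm. MIC taken as ≥80% (yeasts) or ≥50% (filamentous) growth reduction versus control.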

Candida albicans [28] = assay: Antifungal activity against Candida albicans ATCC 44859 after 48 hrs by microdilution broth method; conditions: ATCC 44859, 48 h; method in brief: as §3
Candida tropicalis [29] = assay: Antifungal activity against Candida tropicalis 156 after 24 hrs by microdilution broth method; conditions: Candida tropicalis, 156, 24 h; method in brief: as §3
Candida tropicalis [30] = assay: Antifungal activity against Candida tropicalis 156 after 48 hrs by microdilution broth method; conditions: Candida tropicalis, 156, 48 h; method in brief: as §3
Pichia kudriavzevii [31] = assay: Antifungal activity against Candida krusei E28 after 24 hrs by microdilution broth method; conditions: E28, 24 h; method in brief: as §3
Pichia kudriavzevii [32] = assay: Antifungal activity against Candida krusei E28 after 48 hrs by microdilution broth method; conditions: E28, 48 h; method in brief: as §3
Nakaseomyces glabratus [33] = assay: Antifungal activity against Candida glabrata 20/I after 24 hrs by microdilution broth method; method in brief: as §3
Nakaseomyces glabratus [34] = assay: Antifungal activity against Candida glabrata 20/I after 48 hrs by microdilution broth method; method in brief: as §3
Trichosporon asahii [35] = assay: Antifungal activity against Trichosporon asahii 1188 after 24 hrs by microdilution broth method; conditions: Trichosporon asahii, 1188, 24 h; method in brief: as §3
Trichosporon asahii [36] = assay: Antifungal activity against Trichosporon asahii 1188 after 48 hrs by microdilution broth method; conditions: Trichosporon asahii, 1188, 48 h; method in brief: as §3
Aspergillus fumigatus [37] = assay: Antifungal activity against Aspergillus fumigatus 231 after 24 hrs by microdilution broth method; conditions: Aspergillus fumigatus, 231, 24 h; method in brief: as §3
Aspergillus fumigatus [38] = assay: Antifungal activity against Aspergillus fumigatus 231 after 48 hrs by microdilution broth method; conditions: Aspergillus fumigatus, 231, 48 h; method in brief: as §3
Lichtheimia corymbifera [39] = assay: Antifungal activity against Absidia corymbifera 272 after 24 hrs by microdilution broth method; conditions: Lichtheimia corymbifera, 272, 24 h; method in brief: as §3
Lichtheimia corymbifera [40] = assay: Antifungal activity against Absidia corymbifera 272 after 48 hrs by microdilution broth method; conditions: Lichtheimia corymbifera, 272, 48 h; method in brief: as §3
[41] = system: Trichophyton mentagrophytes; assay: Antifungal activity against Trichophyton mentagrophytes 445 after 24 hrs by microdilution broth method; conditions: Trichophyton mentagrophytes, 445, 24 h
[42] = system: Trichophyton mentagrophytes; assay: Antifungal activity against Trichophyton mentagrophytes 445 after 48 hrs by microdilution broth method; conditions: Trichophyton mentagrophytes, 445, 48 h

O=C(Nc1cccc(I)c1)c1ccc([N+](=O)[O-])cc1O
MIC [1]: 16 µM (≈ 6.15 µg/mL)
MIC [2]: 16 µM (≈ 6.15 µg/mL)
MIC (Mycobacterium avium [3]): 32 µM (≈ 12.3 µg/mL)
MIC (Mycobacterium avium [4]): 62.5 µM (≈ 24 µg/mL)
MIC (Mycobacterium kansasii [5]): 8 µM (≈ 3.07 µg/mL)
MIC (Mycobacterium kansasii [6]): 16 µM (≈ 6.15 µg/mL)
MIC (Mycobacterium kansasii [7]): 16 µM (≈ 6.15 µg/mL)
MIC (Mycobacterium kansasii [8]): 16 µM (≈ 6.15 µg/mL)
MIC (Mycobacterium kansasii [9]): 16 µM (≈ 6.15 µg/mL)
MIC (Mycobacterium kansasii [10]): 16 µM (≈ 6.15 µg/mL)
MIC (Staphylococcus aureus [11]): 3.9 µM (≈ 1.5 µg/mL)
MIC (Staphylococcus aureus [12]): 3.9 µM (≈ 1.5 µg/mL)
MIC (Staphylococcus aureus [13]): 3.9 µM (≈ 1.5 µg/mL)
MIC (Staphylococcus aureus [14]): 3.9 µM (≈ 1.5 µg/mL)
MIC [15]: 15.6 µM (≈ 6 µg/mL)
MIC [16]: 15.6 µM (≈ 6 µg/mL)
MIC (Enterococcus sp. [17]): > 500 µM
MIC (Enterococcus sp. [18]): > 500 µM
MIC (Escherichia coli [19]): > 500 µM
MIC (Escherichia coli [20]): > 500 µM
MIC (Klebsiella pneumoniae [21]): > 500 µM
MIC (Klebsiella pneumoniae [22]): > 500 µM
MIC (Klebsiella pneumoniae [23]): > 500 µM
MIC (Klebsiella pneumoniae [24]): > 500 µM
MIC (Pseudomonas aeruginosa [25]): > 500 µM
MIC (Pseudomonas aeruginosa [26]): > 500 µM
MIC (Candida albicans [27]): > 500 µM
MIC (Candida albicans [28]): > 500 µM
MIC (Candida tropicalis [29]): > 500 µM
MIC (Candida tropicalis [30]): > 500 µM
MIC (Pichia kudriavzevii [31]): > 500 µM
MIC (Pichia kudriavzevii [32]): > 500 µM
MIC (Nakaseomyces glabratus [33]): > 500 µM
MIC (Nakaseomyces glabratus [34]): > 500 µM
MIC (Trichosporon asahii [35]): > 500 µM
MIC (Trichosporon asahii [36]): > 500 µM
MIC (Aspergillus fumigatus [37]): > 500 µM
MIC (Aspergillus fumigatus [38]): > 500 µM
MIC (Lichtheimia corymbifera [39]): > 500 µM
MIC (Lichtheimia corymbifera [40]): > 500 µM
MIC [41]: > 500 µM
MIC [42]: > 500 µM
